# Data published in publication PMC3195516 (Synthesis, 2010).
# Like-named read-outs stand apart in the source and are kept apart here.
# Legend:
# L1210 cells [1] = test: L1210 cell growth inhibition; type: cell-based, Murine
# How it was run: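 L1210 cells were kept in logarithmic-phase suspension in RPMI-1640 with 10% fetal bovine serum, 2% HEPES-MOPS buffer, 1 mM L-glutamine and 1 mM aminoguanidine at 37 °C under 5% CO₂. Cultures at 0.5–1.0 × 10⁵ cells/mL were treated, reseeded and incubated, then counted. IC50 is the concentration that reduces growth to 50% of control after the set exposure.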
# L1210 cells [2] = details: cultured L1210 cells; cited from earlier work
# [3] = Mus musculus, L1210, 48 h, read-out: IC50 (µM) 48 h
# [4] = Mus musculus, L1210, 96 h, read-out: IC50 (µM) 96 h
# [5] = read-out: IC50 (µM) 48 h, L1210 cells, 48 h exposure
# [6] = read-out: IC50 (µM) 96 h, L1210 cells, 96 h exposure
Structure (SMILES),IC50 (L1210 cells [1]; [3]) [µM],IC50 (L1210 cells [1]; [4]) [µM],IC50 (L1210 cells [1]; [5]) [µM],IC50 (L1210 cells [1]; [6]) [µM],intracellular concentration of compound (L1210 cells [2])
"C[C@]1(C(=O)O)CSC(c2ccc(O)cc2O)=N1 [(S)-4′-(HO)-DADFT (6), (S)-2-(2,4-dihydroxyphenyl)-4,5-dihydro-4-methyl-4-thiazolecarboxylic acid]",19,20,–,–,–
"CCNCCCNCCCNCCCNCC [DENSPM (1), reference compound]",–,–,20,2,–
"Cc1c(O)c(=O)ccn1C [L1 (2), 1,2-dimethyl-3-hydroxypyridin-4-one, reference compound]",46,55,–,–,~ 1 µM
"Cc1c(O)c(=O)ccn1CCCNCCCCNCCCN [L1-SPM-conjugate (3), 1-(12-amino-4,9-diazadodecyl)-2-methyl-3-hydroxy-4(1H)-pyridinone]",0.2,0.2,–,–,390 µM

# Now from value to compound, other results behind:
IC50 (L1210 cells [1]; [3]) [µM],IC50 (L1210 cells [1]; [4]) [µM],IC50 (L1210 cells [1]; [5]) [µM],IC50 (L1210 cells [1]; [6]) [µM],Structure (SMILES),intracellular concentration of compound (L1210 cells [2])
40,40,–,–,"C[C@]1(C(=O)O)CSC(c2ccc(OCCCCNCCCNCCCN)cc2O)=N1 [NSPD-(S)-4′-(HO)-DADFT (4), (S)-4,5-dihydro-2-[2-hydroxy-4-(12-amino-5,9-diazadodecyloxy)phenyl]-4-methyl-4-thiazolecarboxylic acid]",–
–,–,1.8,2.1,"CCOC(=O)[C@@]1(C)CSC(c2ccc(OC(=O)c3ccc(CNCCCNCCCN)cc3)cc2O)=N1 [NSPDBn-(S)-4′-(HO)-DADFT-EE (7), ethyl (S)-4,5-dihydro-2-[2-hydroxy-4-[4-(9-amino-2,6-diazanonyl)benzoyloxy]]-4-methyl-4-thiazolecarboxylate]",–
